Assay results gathered from unrelated publications.
Each line is one published result; the experiments were not run side by side.
Target: Casein kinase I isoform delta (CSNK1D, Homo sapiens, UniProt P48730)

SMILES	assay	conditions	measurement	value
Nc1ncc(-c2nc(N3CCOCC3)nc(N3CCOCC3)n2)c(C(F)F)n1	binding, competition with immobilised ligand	10 µM	remaining binding	90%
Cn1cc(-c2cc(F)cc(N3CCn4c(cc5c4CCCC5)C3=O)c2CO)cc(Nc2ccc(N3CCN(C4COC4)CC3)cn2)c1=O	enzyme activity, inhibitor	0.1 µM	inhibition	6%
Cc1nn(C)cc1-c1nc2c(N3CCN(Cc4ccc(Cl)cc4)CC3)c(Cl)cnc2[nH]1	binding, competition with immobilised ligand	1 µM	remaining binding	100%
O=c1[nH]c2ccccc2n1C1CCN(Cc2ccc(-c3[nH]c4cc5ncnc5cc4nc3-c3ccccc3)cc2)CC1	cell-free assay	0.5 µM	remaining signal	100%
COc1ncccc1-c1cnn2ccc(N3CCN(C(=O)OC(C)C)CC3)nc12	binding, competition with immobilised ligand	1 µM	remaining binding	85%
Cn1cncc1[C@@](O)(COc1ccc(C#N)cc1-c1ccc(OC(F)(F)F)cc1)c1ccc(C#N)cc1	cell-free assay, competition with immobilised ligand	1 µM	remaining binding	94%
Cn1cc(-c2cccc(N3CCc4c(sc5c4CC(C)(C)C5)C3=O)c2CO)cc(Nc2ccncn2)c1=O	enzyme activity, inhibitor	1 µM	inhibition	0%
CC(C)(C)c1cc(C=C(C#N)C#N)cc(Br)c1O	enzyme activity, inhibitor	0.5 µM	remaining activity	85.5%
